In ChEMBL document CHEMBL5352427, “Isoquinolone derivatives as lysophosphatidic acid receptor 5 (LPA5) antagonists: Investigation of structure-activity relationships, ADME properties and analgesic effects” (Eur J Med Chem, 2022):
Converted amounts (≈) assume the structure as drawn. The source made the active and inactive calls.

Legend:
[1] = target: T1, Lysophosphatidic acid receptor 5 (Homo sapiens, UniProt Q9H1C0); experiment: Antagonist activity at human LPA5 receptor expressed in RH7777 cells assessed as inhibition of EC80 concentration of hexadecyl LPA-induced calcium mobilization incubated for 15 mins by FLIPR method; type: functional, cell-based
[2] = target: T1, Lysophosphatidic acid receptor 5; experiment: Antagonist activity at human LPA5 receptor expressed in RH7777 cells assessed as inhibition of EC80 concentration of hexadecyl LPA-induced calcium mobilization incubated for 15 mins by FLIPR method relative to hexadecyl LPA; type: functional, cell-based; conditions: filed as antagonist
[3] = target: T1, Lysophosphatidic acid receptor 5; experiment: Antagonist activity at human LPA5 receptor expressed in RH7777 cells assessed as inhibition of EC80 concentration of LPA-induced cAMP accumulation preincubated for 30 mins followed by Eu-cAMP tracer addition and measured after 1 hr by TR-FRET assay; type: functional, cell-based
Procedure, shortened: (§1)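 hLPA5-RH7777 cells, switched to 0.2% FBS medium 20 h prior, lifted with versene, 2,000 cells/well in HBSS/5 mM HEPES/0.1% BSA/0.5 mM IBMX pH 7.4. Compound dilutions with hexadecyl LPA 16:0 EC80 (300 nM) plus forskolin, 30 min room temperature; LANCE Ultra Eu-cAMP tracer/ULight-anti-cAMP 1 h; TR-FRET 665 nm converted to cAMP via standard curve. Three-parameter logistic IC50; ≥3 experiments in duplicate.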

[4] = target: T1, Lysophosphatidic acid receptor 5; experiment: Antagonist activity at human LPA5 receptor expressed in RH7777 cells assessed as inhibition of EC80 concentration of LPA-induced cAMP accumulation preincubated for 30 mins followed by Eu-cAMP tracer addition and measured after 1 hr by TR-FRET assay relative to hexadecyl LPA; type: functional, cell-based; conditions: filed as antagonist; procedure, shortened: as §1
[5] = target: T1, Lysophosphatidic acid receptor 5; experiment: Agonist activity at human LPA5 receptor expressed in RH7777 cells assessed as calcium mobilization incubated for 15 mins by FLIPR method; type: functional, cell-based
Procedure, shortened: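 RH7777 cells stably expressing hLPA5, plated 20,000/well in 0.2% FBS medium 18–20 h, loaded 45 min at 37 °C with Calcium 5 dye in HBSS/20 mM HEPES/2.5 mM probenecid pH 7.4. […] Duplicates.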

Homo sapiens = species on record: Homo sapiens; experiment: Selectivity ratio of IC50 for antagonist activity at human LPA5 receptor expressed in RH7777 cells assessed as inhibition of LPA-induced cAMP accumulation to IC50 for antagonist activity at human LPA5 receptor expressed in RH7777 cells assessed as inhibition of LPA-induced calcium mobilization; type: cell-based
Rattus norvegicus [6] = experiment: Antiallodynic activity against CFA-induced Sprague-Dawley rat inflammatory pain model assessed as reduction in paw withdrawal threshold at 32 mg/kg measured after 2 hrs; type: functional, organism-based
Procedure, shortened: (§2)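 Adult male Sprague-Dawley rats (230–280 g, n=6/group); 0.1 ml CFA injected into right hind paw. Compounds i.p. (1–2 ml/kg) in 20% DMSO/10% emulphor/saline; AS2717638 in 30% propylene glycol vehicle. Mechanical paw withdrawal threshold (cut-off 26 g) measured every 30 min after single dose; two-way ANOVA, mean ± SEM.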

Rattus norvegicus [7] = species on record: Rattus norvegicus; experiment: Antiallodynic activity against CFA-induced mechanical allodynia Sprague-Dawley rat model assessed as reduction paw threshold pain measured after 2 hrs; type: functional, organism-based; conditions: dose 32.0 mg/kg; procedure, shortened: as §2
Rattus norvegicus [8] = species on record: Rattus norvegicus; experiment: Antinociceptive activity in CCI surgery-neuropathic pain induced Sprague-Dawley rat model assessed as reduction in paw threshold pain measured after 2 hrs; type: functional, organism-based; conditions: dose 32.0 mg/kg
Procedure, shortened: (§3)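 Male Sprague-Dawley rats (n=6), ketamine/xylazine anesthesia; four chromic gut ligatures ~1 mm apart around the right sciatic nerve. Drugs i.p. in DMSO/emulphor/saline (AS2717638 in propylene glycol vehicle), single or cumulative dosing with paw withdrawal threshold (cut-off 26 g) measured every 30 min.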

Rattus norvegicus [9] = experiment: Antiallodynic activity against CFA-induced mechanical allodynia Sprague-Dawley rat model assessed as reduction paw threshold pain measured at 32 mg/kg, ip; type: functional, organism-based; conditions: time 2.0 hrs, TDE = time-dependent effect; procedure, shortened: as §2
Rattus norvegicus [10] = experiment: Antinociceptive activity in CCI surgery-neuropathic pain induced Sprague-Dawley rat model assessed as reduction in paw threshold pain measured at 32 mg/kg, ip; type: functional, organism-based; conditions: time 2.0 hrs, TDE = time-dependent effect; procedure, shortened: as §3
[11] = Aqueous solubility of compound at pH 7.4; type: physicochemical; conditions: aqueous medium
Procedure, shortened: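 Kinetic solubility: 20 mM DMSO stock diluted into PBS (1 mM KH2PO4, 3 mM Na2HPO4, 155 mM NaCl) to a target of 400 μM; triplicates quantified by LC-MS/MS against matrix-matched standards.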

[12] = Apparent permeability across apical to basolateral side in MDCK-MDR1 cells incubated for 90 mins by LC-MS/MS analysis; type: ADME, cell-based, Canis lupus familiaris; conditions: dog, mdck-mdr1, 1.5 h
Procedure, shortened: (§4)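 MDCK-MDR1 cells (passage 5) grown 3 days on Transwell polycarbonate inserts; transport buffer HBSS/10 mM HEPES/0.25% BSA pH 7.4, 30 min preincubation 37 °C with TEER check. 10 μM test article added apical (A-to-B) or basolateral (B-to-A); receiver sampled at 30, 60, 90 min, LC-MS/MS. Papp = (dQ/dt)/(A·Ci); efflux ratio B-to-A/A-to-B. Atenolol, propranolol, digoxin references.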

[13] = Substrate activity at P-glycoprotein (unknown origin) in MDCK-MDR1 cells assessed as efflux ratio of apparent permeability across basolateral to apical over apical to basolateral side measured after 90 mins by LC-MS/MS analysis; type: ADME, cell-based, Canis lupus familiaris; conditions: dog, mdck-mdr1, 1.5 h; procedure, shortened: as §4
[14] = target: Lysophosphatidic acid receptor 1 (Homo sapiens) (UniProt Q92633); experiment: Antagonist activity at human LPA1 receptor expressed in CHO cells assessed as inhibition of LPA-induced calcium mobilization at 10 uM incubated for 15 mins by FLIPR analysis relative to control; type: functional, cell-based
Procedure, shortened: (§5)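 Calcium mobilization in CHO cells overexpressing LPA1, LPA2 or LPA3, run by a contract lab under its own protocols; compounds tested at single 10 μM.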

[15] = target: Lysophosphatidic acid receptor 2 (Homo sapiens) (UniProt Q9HBW0); experiment: Antagonist activity at human LPA2 receptor expressed in CHO cells assessed as inhibition of LPA-induced calcium mobilization at 10 uM incubated for 15 mins by FLIPR analysis relative to control; type: functional, cell-based; procedure, shortened: as §5
[16] = target: T2, Lysophosphatidic acid receptor 3 (Homo sapiens) (UniProt Q9UBY5); experiment: Antagonist activity at human LPA3 receptor expressed in CHO cells assessed as inhibition of LPA-induced calcium mobilization at 10 uM incubated for 15 mins by FLIPR analysis relative to control; type: functional, cell-based; procedure, shortened: as §5
T2 sequence (whole entry): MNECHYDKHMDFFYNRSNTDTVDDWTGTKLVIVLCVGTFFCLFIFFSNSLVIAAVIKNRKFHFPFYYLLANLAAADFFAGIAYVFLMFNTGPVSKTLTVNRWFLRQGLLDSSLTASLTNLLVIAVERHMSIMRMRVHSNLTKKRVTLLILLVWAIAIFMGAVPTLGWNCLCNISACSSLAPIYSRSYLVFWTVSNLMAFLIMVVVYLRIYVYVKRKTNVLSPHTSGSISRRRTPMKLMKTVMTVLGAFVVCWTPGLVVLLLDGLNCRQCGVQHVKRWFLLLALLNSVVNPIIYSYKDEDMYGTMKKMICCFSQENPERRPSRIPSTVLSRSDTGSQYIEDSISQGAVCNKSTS

[17] = target: Lysophosphatidic acid receptor 4 (Homo sapiens) (UniProt Q99677); experiment: Antagonist activity at human LPA4 receptor expressed in CHO cells assessed as inhibition of LPA-induced calcium accumulation preincubated for 30 mins followed by Eu-cAMP tracer addition and measured after 1 hr by TR-FRET assay relative to hexadecyl LPA; type: functional, cell-based
Rattus norvegicus [18] = experiment: Antiallodynic activity against CFA-induced Sprague-Dawley rat inflammatory pain model assessed as reduction in paw withdrawal threshold at 17.8 mg/kg measured after 5 hrs; type: functional, organism-based; procedure, shortened: as §2

T1 sequence (Q9H1C0 whole entry): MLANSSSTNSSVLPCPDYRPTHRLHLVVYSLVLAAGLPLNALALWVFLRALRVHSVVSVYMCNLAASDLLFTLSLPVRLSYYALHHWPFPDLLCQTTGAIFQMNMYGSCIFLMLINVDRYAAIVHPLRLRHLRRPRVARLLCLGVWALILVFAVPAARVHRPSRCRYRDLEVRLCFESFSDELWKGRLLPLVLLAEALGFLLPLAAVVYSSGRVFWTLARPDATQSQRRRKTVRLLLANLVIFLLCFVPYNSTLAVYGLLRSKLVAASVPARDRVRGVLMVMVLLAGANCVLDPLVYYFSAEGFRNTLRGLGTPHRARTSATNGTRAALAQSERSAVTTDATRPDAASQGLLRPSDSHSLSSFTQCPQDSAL
Chain of Lysophosphatidic acid receptor 2 (Homo sapiens) (Q9HBW0 whole entry): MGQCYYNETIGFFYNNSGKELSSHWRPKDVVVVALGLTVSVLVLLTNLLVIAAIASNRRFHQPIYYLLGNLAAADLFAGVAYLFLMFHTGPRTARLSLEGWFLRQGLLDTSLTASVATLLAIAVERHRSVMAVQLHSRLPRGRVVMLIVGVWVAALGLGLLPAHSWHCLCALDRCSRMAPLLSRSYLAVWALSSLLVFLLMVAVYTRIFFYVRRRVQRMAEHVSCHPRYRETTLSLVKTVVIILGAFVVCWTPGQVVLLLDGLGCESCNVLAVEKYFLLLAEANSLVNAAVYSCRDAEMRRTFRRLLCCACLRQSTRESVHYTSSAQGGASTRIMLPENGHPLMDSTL
Chain of Lysophosphatidic acid receptor 1 (Homo sapiens) (Q92633 whole entry): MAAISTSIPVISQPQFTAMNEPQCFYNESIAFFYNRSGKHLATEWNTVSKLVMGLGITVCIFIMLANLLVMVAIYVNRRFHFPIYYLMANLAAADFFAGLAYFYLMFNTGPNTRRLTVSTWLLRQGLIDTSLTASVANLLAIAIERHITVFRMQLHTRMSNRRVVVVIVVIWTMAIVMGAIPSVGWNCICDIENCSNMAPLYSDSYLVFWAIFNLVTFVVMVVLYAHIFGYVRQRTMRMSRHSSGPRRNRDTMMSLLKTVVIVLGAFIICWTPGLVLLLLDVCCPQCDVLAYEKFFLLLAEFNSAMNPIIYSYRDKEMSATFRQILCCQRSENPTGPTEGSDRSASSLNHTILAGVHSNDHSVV
Chain of Lysophosphatidic acid receptor 4 (Homo sapiens) (Q99677 whole entry): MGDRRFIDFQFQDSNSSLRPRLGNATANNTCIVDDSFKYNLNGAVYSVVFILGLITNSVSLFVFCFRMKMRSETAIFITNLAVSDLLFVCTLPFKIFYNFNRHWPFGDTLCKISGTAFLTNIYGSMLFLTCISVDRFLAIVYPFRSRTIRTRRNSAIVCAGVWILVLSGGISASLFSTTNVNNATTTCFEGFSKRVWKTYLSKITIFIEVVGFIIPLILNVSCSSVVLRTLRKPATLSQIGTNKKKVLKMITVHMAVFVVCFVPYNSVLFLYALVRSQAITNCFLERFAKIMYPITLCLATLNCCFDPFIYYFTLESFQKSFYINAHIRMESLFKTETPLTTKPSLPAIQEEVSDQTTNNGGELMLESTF

Structure (SMILES) | IC50 [1] [nM] | inhibition [2] [%] | IC50 [3] [nM] | inhibition [4] [%] | Activity [5] | other results
COc1cc2c(C(=O)N3CCC(F)CC3)cn(-c3cccc(C(C)C)c3)c(=O)c2cc1OC | 200 | 103 | 394 | 98 | inactive | 
CCCCCCCCCCCCCCCCOC[C@@H](O)COP(=O)(O)O |  |  |  |  |  | EC50 [1]: 15 nM; EC50 [3]: 95 nM
COc1cc2c(C(=O)N3CCC(F)CC3)cn(-c3cccc(N(C)C)c3)c(=O)c2cc1OC | 79 | 102 | 950 | 94 | inactive | 
COc1cc2c(C(=O)N3CCC(F)CC3)cn(-c3ccc4occ(C)c4c3)c(=O)c2cc1OC | 144 | 102 | 203 | 100 | inactive | 
C#CC1CCN(C(=O)c2cn(-c3cccc(N(C)C)c3)c(=O)c3cc(OC)c(OC)cc23)CC1 | 46 | 105 |  | 101 | inactive | 
COc1cc2c(C(=O)N3CCCCC3)cn(-c3ccc4occ(C)c4c3)c(=O)c2cc1OC | 48 | 105 | 190 | 88 | inactive | 
COc1cc2c(C(=O)N3CCCCC3)cn(-c3cccc(N(C)C)c3)c(=O)c2cc1OC | 87 | 104 | 790 | 89 | inactive | 
CCN1CCc2ccc(-n3cc(C(=O)N4CCC(F)CC4)c4cc(OC)c(OC)cc4c3=O)cc21 | 58 | 104 | 570 | 94 |  | 
COc1cc2c(C(=O)N3CCCCC3)cn(-c3ccc4ccn(C)c4c3)c(=O)c2cc1OC | 64 | 104 | 460 | 109 | inactive | 
COc1cc2c(C(=O)N3CCCCC3)cn(-c3noc4ccc(C)cc34)c(=O)c2cc1OC | 36 | 108 | 210 | 102 |  | Ratio IC50 (Homo sapiens): 5.8; Activity (Rattus norvegicus [6]): Active; Activity (Rattus norvegicus [7]): Dose-Dependent Effect; Activity (Rattus norvegicus [8]): Dose-Dependent Effect; Activity (Rattus norvegicus [9]): Tde; Activity (Rattus norvegicus [10]): Tde
COc1cc2c(C(=O)N3CCC(F)CC3)cn(-c3ccc4scc(C)c4c3)c(=O)c2cc1OC | 69 | 107 | 340 | 104 | inactive | solubility kinetic [11]: 96.4 µM (≈ 46.3 µg/mL); Papp [12]: 22.2 10^-6 cm/s; Ratio [13]: 1.4; inhibition [14]: < 50%; inhibition [15]: < 50%; inhibition [16]: < 50%; inhibition [17]: < 50%; Activity (Rattus norvegicus [18]): Active
COc1cc2c(C(=O)N3CCCCCCC3)cn(-c3cccc(N(C)C)c3)c(=O)c2cc1OC | 301 | 109 |  |  | inactive | 
COc1cc2c(C(=O)N3CCCCC3)cn(-c3ccc4onc(C)c4c3)c(=O)c2cc1OC | 3900 | 56 |  |  | inactive | 
COc1cc2c(C(=O)N3CCC(C#N)CC3)cn(-c3cccc(N(C)C)c3)c(=O)c2cc1OC | 102 | 89 |  | 92 | inactive | 
COc1cc2c(C(=O)N3CCC(c4ccccc4)CC3)cn(-c3cccc(N(C)C)c3)c(=O)c2cc1OC | 1190 | 108 |  |  | inactive | 
